Laboratory results taken from ChEMBL document CHEMBL4613227, “Synthesis and evaluation of the HIF-1α inhibitory activity of 3(5)-substituted-4-(quinolin-4-yl)- and 4-(2-phenylpyridin-4-yl)pyrazoles as inhibitors of ALK5” (Bioorg Med Chem Lett, 2020).
pIC50: −log10 of the molar value. Active and inactive are the calls of the source. No cut-off for these calls is given here. Where a SMILES comes first, the peptide text is derived from it. The star is where a group is joined. Cbz = O=C(OCc1ccccc1)*

Columns and labels:
[1] = target: T1, Mitogen-activated protein kinase 14 (Homo sapiens, UniProt Q16539); test: Inhibition of recombinant human p38alpha expressed in Escherichia coli assessed as residual activity at 10 uM (reference value: 100 +/- 0.1%)
T1 sequence (Q16539 whole entry, the tested form may be a part): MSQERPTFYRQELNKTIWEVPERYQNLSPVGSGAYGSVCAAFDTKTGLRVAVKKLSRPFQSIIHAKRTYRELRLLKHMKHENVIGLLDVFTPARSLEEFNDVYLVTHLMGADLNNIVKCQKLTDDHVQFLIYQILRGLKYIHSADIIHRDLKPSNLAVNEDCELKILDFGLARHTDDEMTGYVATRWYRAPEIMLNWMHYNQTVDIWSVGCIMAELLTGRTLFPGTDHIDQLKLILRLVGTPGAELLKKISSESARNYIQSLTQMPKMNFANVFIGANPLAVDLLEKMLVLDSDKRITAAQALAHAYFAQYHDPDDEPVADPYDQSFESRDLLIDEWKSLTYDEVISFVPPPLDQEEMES
How it was run: (§1)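 Single-point kinase screen at 10 μM, in duplicate; ALK5 as human GST-fusion from baculovirus/Sf9, p38α as untagged human protein from E. coli; residual activity relative to DMSO vehicle, mean ± SD of two independent experiments.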

[2] = target: T2, TGF-beta receptor type-1 (Homo sapiens) (UniProt P36897); test: Inhibition of recombinant GST-tagged human ALK5 expressed in baculovirus infected Sf9 insect cells assessed as residual activity at 10 uM; how it was run: as §1
T2 sequence (whole entry): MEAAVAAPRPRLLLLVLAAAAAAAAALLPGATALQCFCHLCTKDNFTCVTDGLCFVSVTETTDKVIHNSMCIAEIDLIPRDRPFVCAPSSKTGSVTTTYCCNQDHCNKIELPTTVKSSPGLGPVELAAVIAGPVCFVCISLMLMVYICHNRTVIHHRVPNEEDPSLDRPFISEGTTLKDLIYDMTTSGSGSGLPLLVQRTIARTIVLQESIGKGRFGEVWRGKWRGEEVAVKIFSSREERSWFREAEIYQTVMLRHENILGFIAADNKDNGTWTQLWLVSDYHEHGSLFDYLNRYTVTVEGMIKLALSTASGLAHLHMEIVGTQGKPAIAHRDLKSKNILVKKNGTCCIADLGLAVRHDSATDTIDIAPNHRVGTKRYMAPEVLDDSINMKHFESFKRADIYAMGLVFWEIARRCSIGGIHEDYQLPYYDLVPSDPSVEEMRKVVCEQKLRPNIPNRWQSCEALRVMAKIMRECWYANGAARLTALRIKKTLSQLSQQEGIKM

[3] = target: T1, Mitogen-activated protein kinase 14; test: Inhibition of recombinant human p38alpha expressed in Escherichia coli
How it was run: (§2)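 IC50 determination against ALK5 (human GST-fusion, Sf9 baculovirus) and p38α (untagged human, E. coli); values averaged from three independent experiments run in triplicate.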

TGF-beta receptor type-1 = target: T3, TGF-beta receptor type-1 (Homo sapiens, UniProt P36897); test: Inhibition of recombinant GST-tagged human ALK5 expressed in baculovirus infected Sf9 insect cells; how it was run: as §2
T3 sequence (P36897 whole entry): T2 sequence (whole entry)

HCT-116 [4] = test: […] of HIF1alpha expression in human HCT116 cells at 10 uM after 30 mins in presence of 1% O2 by Western blot analysis; assay type: functional, cell-based
HCT-116 [5] = test: Inhibition of TNFalpha-induced HIF1alpha expression in human HCT116 cells at 50 uM by Western blot analysis; assay type: functional, cell-based
How it was run: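 HCT116 exposed to TNF 10 ng/mL for 24 h with graded concentrations; total protein blotted for HIF-1α, Topo-I reprobe as loading control.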

HCT-116 [6] = test: Induction of apoptosis in human HCT116 cells assessed as early apoptotic cells at 50 uM preincubated for 12 hrs followed by TNF stimulation and measured after 24 hrs by Annexin-V/PI-staining based flow cytometric analysis (reference value: 2.8%); assay type: functional
HCT-116 [7] = test: Induction of apoptosis in human HCT116 cells assessed as late apoptotic cells at 50 uM preincubated for 12 hrs followed by TNF stimulation and measured after 24 hrs by Annexin-V/PI-staining based flow cytometric analysis (reference value: 1.4%); assay type: functional
HCT-116 [8] = test: Induction of apoptosis in human HCT116 cells assessed as viable cells at 50 uM after 12 hrs by Annexin-V/PI-staining based flow cytometric analysis (reference value: 95.3%); assay type: functional; settings: HCT-116, 12 h, read-out: Activity
HCT-116 [9] = test: Induction of apoptosis in human HCT116 cells assessed as necrotic cells at 50 uM preincubated for 12 hrs followed by TNF stimulation and measured after 24 hrs by Annexin-V/PI-staining based flow cytometric analysis (reference value: 3.6%); assay type: functional
HCT-116 [10] = test: Induction of apoptosis in human HCT116 cells assessed as necrotic cells at 50 uM after 12 hrs by Annexin-V/PI-staining based flow cytometric analysis (reference value: 3.5%); assay type: functional
HCT-116 [11] = test: Induction of apoptosis in human HCT116 cells assessed as viable cells at 50 uM preincubated for 12 hrs followed by TNF stimulation and measured after 24 hrs by Annexin-V/PI-staining based flow cytometric analysis (reference value: 92.4%); assay type: functional; settings: read-out: Activity

Structure (SMILES) | Activity [1] | Activity [2] | also measured
Cc1cccc(-c2nn(CC(=O)Nc3cccc(F)c3)cc2-c2ccnc3ccccc23)n1 | 4% | 0% | 
Cc1cccc(-c2nn(CC(=O)Nc3ccccc3)cc2-c2ccnc(-c3ccccc3)c2)n1 | 11% | 12% | 
Cc1cccc(-c2c(-c3ccnc(-c4ccccc4)c3)cnn2CC(=O)Nc2cccc(F)c2)n1 | 81% | 93% | 
Cc1cccc(-c2c(-c3ccnc(-c4ccccc4)c3)cnn2CC(=O)Nc2ccccc2)n1 | 66% | 100% | 
Cc1cccc(-c2nn(CC(=S)Nc3cccc(F)c3)cc2-c2ccnc3ccccc23)n1 | 3% | 2% | pIC50 [3]: 7.20; pIC50 (TGF-beta receptor type-1): 7.37
Cc1cccc(-c2c(-c3ccnc4ccccc34)cnn2CC(=O)Nc2ccccc2F)n1 | 50% | 79% | 
Cc1cccc(-c2nn(CC(=S)Nc3cccc(F)c3)cc2-c2ccnc(-c3ccccc3)c2)n1 | 9% | 6% | pIC50 [3]: 6.12; pIC50 (TGF-beta receptor type-1): 5.81
Cc1cccc(-c2nn(CC(=S)Nc3ccccc3)cc2-c2ccnc(-c3ccccc3)c2)n1 | 10% | 11% | pIC50 [3]: 6.27; pIC50 (TGF-beta receptor type-1): 5.77
Cc1cccc(-c2nn(CC(=O)Nc3ccccc3F)cc2-c2ccnc(-c3ccccc3)c2)n1 | 20% | 20% | 
Cc1cccc(-c2nn(CC(=O)Nc3ccccc3)cc2-c2ccnc3ccccc23)n1 | 10% | 2% | 
CC(C)C[C@@H](C=O)NC(=O)[C@H](CC(C)C)NC(=O)[C@H](CC(C)C)NC(=O)OCc1ccccc1 (Cbz-Leu-Leu-Leu-aldehyde) |  |  | Activity (HCT-116 [4]): Active
Cc1cccc(-c2nn(CC(=O)Nc3cccc(F)c3)cc2-c2ccnc(-c3ccccc3)c2)n1 | 14% | 3% | 
Cc1cccc(-c2c(-c3ccnc4ccccc34)cnn2CC(=O)Nc2cccc(F)c2)n1 | 31% | 39% | 
Cc1cccc(-c2c(-c3ccnc(-c4ccccc4)c3)cnn2CC(=O)Nc2cccc(C#N)c2)n1 | 135% | 105% | 
Cc1cccc(-c2nn(CC(=O)Nc3ccccc3F)cc2-c2ccnc3ccccc23)n1 | 6% | 0% | 
Cc1cccc(-c2nn3c(c2-c2ccnc4ccc(C(N)=O)cc24)CCC3)n1 [GALUNISERTIB] | 4% |  | inhibition (HCT-116 [5]): Active; Activity (HCT-116 [6]): 3.7%; Activity (HCT-116 [7]): 2.8%; viability at 50 µM (HCT-116 [8]): 85.2%; Activity (HCT-116 [9]): 5.7%; Activity (HCT-116 [10]): 8.5%; viability at 50 µM (HCT-116 [11]): 87.7%
Cc1cccc(-c2c(-c3ccnc4ccccc34)cnn2CC(=O)Nc2ccccc2)n1 | 24% | 71% | 
Cc1cccc(-c2nn(CC(=S)Nc3ccccc3F)cc2-c2ccnc(-c3ccccc3)c2)n1 | 4% | 11% | pIC50 [3]: 6.31; pIC50 (TGF-beta receptor type-1): 5.69
Cc1cccc(-c2nn(CC(=S)Nc3ccccc3)cc2-c2ccnc3ccccc23)n1 | 3% | 3% | pIC50 [3]: 7.13; pIC50 (TGF-beta receptor type-1): 7.24
Cc1cccc(-c2c(-c3ccnc(-c4ccccc4)c3)cnn2CC(=O)Nc2ccccc2F)n1 | 96% | 102% | 
Cc1cccc(-c2nn(CC(=S)Nc3cccc(C#N)c3)cc2-c2ccnc(-c3ccccc3)c2)n1 | 15% | 12% | pIC50 [3]: 5.94; pIC50 (TGF-beta receptor type-1): 5.66
Cc1cccc(-c2c(-c3ccnc4ccccc34)cnn2CC(=O)Nc2cccc(C#N)c2)n1 | 51% | 17% | 
Cc1cccc(-c2nn(CC(=O)Nc3cccc(C#N)c3)cc2-c2ccnc(-c3ccccc3)c2)n1 | 24% | 18% | 
Cc1cccc(-c2nn(CC(=O)Nc3cccc(C#N)c3)cc2-c2ccnc3ccccc23)n1 | 6% | 1% | 
Cc1cccc(-c2nn(CC(=S)Nc3ccccc3F)cc2-c2ccnc3ccccc23)n1 | 4% | 2% | pIC50 [3]: 7.17; pIC50 (TGF-beta receptor type-1): 7.28
